Data from ChEMBL document CHEMBL1125579, “Relative structure-inhibition analyses of the N-benzoyl and N-(phenylsulfonyl) amino acid aldose reductase inhibitors” (J Med Chem, 1991).

Target: Aldo-keto reductase family 1 member B1 (Rattus norvegicus, UniProt P07943)
Experiment: Inhibitory activity against aldose reductase in rat lens
In short: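 Rat lens enzyme: 100 lenses from frozen rat eyes homogenized in distilled water and centrifuged at 5 °C; the supernatant was brought to 40% ammonium sulfate saturation and the freshly prepared supernatant was used. NADPH loss was read at 340 nm for 3 min.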

SMILES | IC50 [µM]
O=C(O)CNC(=O)c1ccc(NC(=O)Cc2ccccc2)cc1 | 21
CN(CC(=O)O)C(=O)c1ccc2ccccc2c1 | 19
Nc1ccc(C(=O)N(CC(=O)O)c2ccccc2)cc1 | 12
CN(CC(=O)O)C(=O)c1cccc2ccccc12 | 40
CN(CC(=O)O)C(=O)c1ccc([N+](=O)[O-])cc1 | 26
Cc1ccc(C(=O)N(C)CC(=O)O)cc1 | 13
O=C(O)CNC(=O)c1cccc2ccccc12 | 220
O=C(O)CNC(=O)c1ccc(NC(=O)CCc2ccccc2)cc1 | 45
CN(CC(=O)O)C(=O)c1ccccc1 | 23
O=C(O)CNC(=O)c1cccc(NC(=O)c2ccccc2)c1 | 49
O=C(O)CN(C(=O)c1ccc2ccccc2c1)c1ccccc1 | 19
O=C(O)CNC(=O)c1ccc2ccccc2c1 | 70

Stronger by IC50, values ahead:

IC50 [µM] | SMILES
11 | CN(CC(=O)O)C(=O)c1ccc(N)cc1
9.6 | O=C(O)CNC(=O)c1ccc(NC(=O)c2ccccc2)cc1
8.8 | CN(CC(=O)O)C(=O)c1ccc(F)cc1
8.5 | O=C(O)CN(C(=O)c1cccc2ccccc12)c1ccccc1
8.2 | O=C(O)CN(C(=O)c1ccc(F)cc1)c1ccccc1
6.7 | COc1ccc(C(=O)N(C)CC(=O)O)cc1
6.3 | O=C(O)CN(C(=O)c1ccccc1)c1ccccc1
3.7 | Cc1ccc(C(=O)N(CC(=O)O)c2ccccc2)cc1
3.2 | COc1ccc(C(=O)N(CC(=O)O)c2ccccc2)cc1
2.8 | CN(CC(=O)O)C(=O)c1ccc(NC(=O)c2ccccc2)cc1
0.56 | O=C(O)CN(C(=O)c1ccc([N+](=O)[O-])cc1)c1ccccc1
0.24 | O=C(O)CN(C(=O)c1ccc(NC(=O)c2ccccc2)cc1)c1ccccc1
